Results taken from ChEMBL document CHEMBL5584302, “Exploration of Hydrazide-Based HDAC8 PROTACs for the Treatment of Hematological Malignancies and Solid Tumors” (J Med Chem, 2024).
The source made the active and inactive calls. The rule behind the calls is not given here.

Key:
Jurkat [1] = assay: Upregulation of Ac-HH3 level in human Jurkat cells at 0.4 to […] uM incubated for 24 hrs by Western blot analysis; assay type: functional, cell-based; conditions: dose 0.4-33.3 µM
Jurkat [2] = assay: Upregulation of Ac-HH4 level in human Jurkat cells at 0.4 to […] uM incubated for 24 hrs by Western blot analysis; assay type: functional, cell-based; conditions: dose 0.4-33.3 µM
THP-1 [3] = assay: cells; conditions: Homo sapiens, THP-1, 72 h
Jurkat [4] = assay: Upregulation of Ac-SMC3 level in human Jurkat cells at 1 uM measured after 6 hrs by Western blot analysis; assay type: functional, cell-based
Summary of the method: (§1)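 Jurkat cells exposed to the indicated compound concentrations for 6 h. Ac-SMC3 and Ac-HH3 were detected by Western blot with GAPDH as loading control. Bands were quantified by densitometry and normalized to the DMSO-treated group. Data are mean ± SEM of two independent experiments, compared with DMSO by one-way ANOVA.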

Jurkat [5] = assay: Upregulation of Ac-tubulin level in human Jurkat cells at 1 uM measured after 6 hrs by Western blot analysis; assay type: functional, cell-based
Summary of the method: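 Jurkat cells were treated for 6 h at the indicated concentrations. Acetylated tubulin was probed by Western blot, with GAPDH as loading control.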

Jurkat [6] = assay: Upregulation of Ac-HH3 level in human Jurkat cells at 1 uM measured after 6 hrs by Western blot analysis; assay type: functional, cell-based; summary of the method: as §1
Jurkat [7] = assay: Upregulation of Ac-HH3 level in human Jurkat cells at 0.004 to 0.33 uM incubated for 6 hrs by Western blot analysis; assay type: functional, cell-based; conditions: dose 0.004-0.33 µM
Summary of the method: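 Jurkat cells were exposed to the compound for 6 h. Ac-SMC3, Ac-HH3, Ac-tubulin and HDAC8 were probed by Western blot with GAPDH as loading control. Ac-HH3 bands were quantified by densitometry and normalized to the DMSO-treated group. Values are mean ± SEM of two independent experiments, compared with DMSO by one-way ANOVA.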

Jurkat [8] = assay: Upregulation of AcHH4 level on human Jurkat cells at 1 to 10 uM measured after 48 hrs by Western blot analysis; assay type: functional, cell-based; conditions: dose 1-10 µM
Jurkat [9] = assay: Upregulation of AcHH3 level on human Jurkat cells at 1 to 10 uM measured after 48 hrs by Western blot analysis; assay type: functional, cell-based; conditions: dose 1-10 µM
Jurkat [10] = assay: Induction of apoptosis in human Jurkat cells assessed as increase in caspase 3/7 activity at 5 uM incubated for 48 hrs; assay type: functional, cell-based
HCT-116 [11] = assay: Induction of apoptosis in human HCT-116 cells assessed as increase in caspase 3/7 activity at 5 uM incubated for 48 hrs; assay type: functional, cell-based
Jurkat [12] = assay: Upregulation of Ac-HH3 level in human Jurkat cells at 3.7 to […] uM incubated for 6 hrs by Western blot analysis; assay type: functional, cell-based; conditions: dose 3.7-33.3 µM
Jurkat [13] = assay: Antiproliferative activity against human Jurkat cells assessed as inhibition of cell growth measured after 72 hrs in presence of N-(4-(2-Hexylhydrazine-1-carbonyl)benzyl)acetamide by MTS assay; assay type: functional, cell-based
THP-1 [14] = assay: Antiproliferative activity against human THP-1 cells assessed as inhibition of cell growth measured after 72 hrs in presence of N-(4-(2-Hexylhydrazine-1-carbonyl)benzyl)acetamide by MTS assay; assay type: functional, cell-based; conditions: THP-1, 72 h
HCT-116 [15] = assay: Antiproliferative activity against human HCT-116 cells assessed as inhibition of cell growth measured after 72 hrs in presence of N-(4-(2-Hexylhydrazine-1-carbonyl)benzyl)acetamide by MTS assay; assay type: functional, cell-based; conditions: HCT-116, 72 h
A549 = assay: Antiproliferative activity against human A549 cells assessed as inhibition of cell growth measured after 72 hrs in presence of N-(4-(2-Hexylhydrazine-1-carbonyl)benzyl)acetamide by MTS assay; assay type: functional, cell-based; conditions: A549, 72 h
Jurkat [16] = assay: Induction of apoptosis in human Jurkat cells assessed as increase in caspase 3/7 activity at 5 uM incubated for 48 hrs in presence of N-(4-(2-Hexylhydrazine-1-carbonyl)benzyl)acetamide; assay type: functional, cell-based
HCT-116 [17] = assay: Induction of apoptosis in human HCT-116 cells assessed as increase in caspase 3/7 activity at 5 uM incubated for 48 hrs in presence of N-(4-(2-Hexylhydrazine-1-carbonyl)benzyl)acetamide; assay type: functional, cell-based
HCT-116 [18] = assay: Induction of apoptosis in human HCT-116 cells assessed as viable cells at 10 uM measured after 48 hrs in presence of N-(4-(2-Hexylhydrazine-1-carbonyl)benzyl)acetamide by AnnexinV/FITC and PI staining based flow cytometry analysis (reference value: 91.3%); assay type: functional; conditions: read-out: Activity
HCT-116 [19] = assay: Induction of apoptosis in human HCT-116 cells assessed as early apoptotic cells at 10 uM measured after 48 hrs in presence of N-(4-(2-Hexylhydrazine-1-carbonyl)benzyl)acetamide by AnnexinV/FITC and PI staining based flow cytometry analysis (reference value: 5.39%); assay type: functional
HCT-116 [20] = assay: Induction of apoptosis in human HCT-116 cells assessed as late apoptotic cells at 10 uM measured after 48 hrs in presence of N-(4-(2-Hexylhydrazine-1-carbonyl)benzyl)acetamide by AnnexinV/FITC and PI staining based flow cytometry analysis (reference value: 1.96%); assay type: functional
HCT-116 [21] = assay: Induction of apoptosis in human HCT-116 cells assessed as necrotic cells at 10 uM measured after 48 hrs in presence of N-(4-(2-Hexylhydrazine-1-carbonyl)benzyl)acetamide by AnnexinV/FITC and PI staining based flow cytometry analysis (reference value: […]); assay type: functional
Jurkat [22] = assay: Upregulation of Ac-HH3 level in human Jurkat cells incubated for 6 hrs by Western blot analysis; assay type: functional, cell-based; summary of the method: as §1
HCT-116 [23] = assay: Upregulation of Ac-HH3 level in human HCT-116 cells incubated for 6 hrs by Western blot analysis; assay type: functional, cell-based; conditions: dose 0.004-3.3 µM
Summary of the method: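 HCT116 cells were incubated with graded concentrations for 6 h. Ac-HH3 was detected by Western blot with GAPDH as the loading control, then quantified by densitometry and normalized to DMSO-treated cells. Data are mean ± SEM of two independent experiments, compared against DMSO by one-way ANOVA.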

Jurkat [24] = assay: Effect on Ac-tubulin level in human Jurkat cells at 0.33 to 0.11 uM incubated for 6 hrs by Western blot analysis; assay type: functional, cell-based; conditions: dose 0.33-0.11 µM
Summary of the method: (§2)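 Cells were exposed to the compound for 6 h. Acetylated tubulin was detected by Western blot, with GAPDH as the loading control.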

HCT-116 [25] = assay: Effect on Ac-tubulin level in human HCT-116 cells at 0.33 to 0.11 uM incubated for 6 hrs by Western blot analysis; assay type: functional, cell-based; conditions: dose 0.33-0.11 µM; summary of the method: as §2
THP-1 [26] = assay: Upregulation of Ac-HH3 level in human THP-1 cells at 1.1 to 3.3 uM measured after 24 hrs by Western blot analysis; assay type: functional, cell-based; conditions: dose 1.1-3.3 µM
Summary of the method: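 THP-1 cells were exposed to the compound at the indicated concentrations for 24 h, then immunoblotted for Ac-HH3, Ac-SMC3, Ac-tubulin and HDAC8 with GAPDH as loading control. Band intensities were quantified and normalized to the DMSO-treated group. Data are mean ± SEM of two independent experiments, analysed by one-way ANOVA against DMSO.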

Jurkat [27] = assay: Upregulation of Ac-SMC3 level in human Jurkat cells at high concentration incubated for 6 hrs by Western blot analysis; assay type: functional, cell-based; summary of the method: as §1
Jurkat [28] = assay: Upregulation of Ac-HH3 level in human Jurkat cells at high concentration incubated for 6 hrs by Western blot analysis; assay type: functional, cell-based; summary of the method: as §1
[29] = molecular target: Protein cereblon/Histone deacetylase 8 (Homo sapiens) (UniProt Q9BY41+Q96SW2); assay: PROTAC activity at CRBN/HDAC8 in human Jurkat cells assessed as induction of HDAC8 degradation at 10 uM measured after 48 hrs by Western blot analysis; assay type: cell-based
Protein cereblon/Histone deacetylase 8 (Homo sapiens), sequence (Q96SW2 whole entry, looked up): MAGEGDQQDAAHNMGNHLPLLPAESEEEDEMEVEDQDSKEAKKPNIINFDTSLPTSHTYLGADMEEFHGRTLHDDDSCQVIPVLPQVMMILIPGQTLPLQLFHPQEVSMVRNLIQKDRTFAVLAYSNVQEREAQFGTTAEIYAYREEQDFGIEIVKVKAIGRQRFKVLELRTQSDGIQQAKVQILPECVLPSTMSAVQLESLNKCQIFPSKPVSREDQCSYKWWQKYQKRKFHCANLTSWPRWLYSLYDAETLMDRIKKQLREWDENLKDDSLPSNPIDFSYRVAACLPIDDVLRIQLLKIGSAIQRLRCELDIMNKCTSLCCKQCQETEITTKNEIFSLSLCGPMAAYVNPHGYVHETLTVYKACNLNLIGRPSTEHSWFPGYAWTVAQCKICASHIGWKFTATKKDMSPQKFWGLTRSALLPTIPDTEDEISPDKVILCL
Protein cereblon/Histone deacetylase 8 (Homo sapiens), sequence (Q9BY41 whole entry, looked up): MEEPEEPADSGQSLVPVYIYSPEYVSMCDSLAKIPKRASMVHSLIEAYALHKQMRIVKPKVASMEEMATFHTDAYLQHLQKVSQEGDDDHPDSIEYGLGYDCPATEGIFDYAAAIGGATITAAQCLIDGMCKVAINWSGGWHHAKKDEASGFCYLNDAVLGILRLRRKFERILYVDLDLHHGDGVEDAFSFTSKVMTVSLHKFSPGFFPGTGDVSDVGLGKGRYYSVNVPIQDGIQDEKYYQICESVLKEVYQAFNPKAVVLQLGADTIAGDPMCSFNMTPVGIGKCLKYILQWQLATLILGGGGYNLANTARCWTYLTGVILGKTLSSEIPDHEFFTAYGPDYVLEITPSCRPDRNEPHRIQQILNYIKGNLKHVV

Jurkat [30] = assay: Effect on AcHH3 level on human Jurkat cells at 10 uM measured after 48 hrs by Western blot analysis; assay type: functional, cell-based
Jurkat [31] = assay: Effect on AcHH4 level on human Jurkat cells at 10 uM measured after 48 hrs by Western blot analysis; assay type: functional, cell-based
Jurkat [32] = assay: Induction of apoptosis in human Jurkat cells assessed as increase in caspase 3/7 activity at 5 uM incubated for 48 hrs in presence of tert-butyl 2-(4-(4-((2,6-dioxopiperidin-3-yl)amino)phenyl)piperidin-1-yl)acetate; assay type: functional, cell-based
HCT-116 [33] = assay: Induction of apoptosis in human HCT-116 cells assessed as increase in caspase 3/7 activity at 5 uM incubated for 48 hrs in presence of tert-butyl 2-(4-(4-((2,6-dioxopiperidin-3-yl)amino)phenyl)piperidin-1-yl)acetate; assay type: functional, cell-based
HCT-116 [34] = assay: Induction of apoptosis in human HCT-116 cells assessed as viable cells at 10 uM measured after 48 hrs in presence of tert-butyl 2-(4-(4-((2,6-dioxopiperidin-3-yl)amino)phenyl)piperidin-1-yl)acetate by AnnexinV/FITC and PI staining based flow cytometry analysis (reference value: 91.3%); assay type: functional; conditions: read-out: Activity
HCT-116 [35] = assay: Induction of apoptosis in human HCT-116 cells assessed as early apoptotic cells at 10 uM measured after 48 hrs in presence of tert-butyl 2-(4-(4-((2,6-dioxopiperidin-3-yl)amino)phenyl)piperidin-1-yl)acetate by AnnexinV/FITC and PI staining based flow cytometry analysis (reference value: 5.39%); assay type: functional
HCT-116 [36] = assay: Induction of apoptosis in human HCT-116 cells assessed as late apoptotic cells at 10 uM measured after 48 hrs in presence of tert-butyl 2-(4-(4-((2,6-dioxopiperidin-3-yl)amino)phenyl)piperidin-1-yl)acetate by AnnexinV/FITC and PI staining based flow cytometry analysis (reference value: 1.96%); assay type: functional
HCT-116 [37] = assay: Induction of apoptosis in human HCT-116 cells assessed as necrotic cells at 10 uM measured after 48 hrs in presence of tert-butyl 2-(4-(4-((2,6-dioxopiperidin-3-yl)amino)phenyl)piperidin-1-yl)acetate by AnnexinV/FITC and PI staining based flow cytometry analysis (reference value: […]); assay type: functional

COc1ccc(Cn2ccc3ccc(C(=O)NO)cc32)cc1
Activity (Jurkat [1]): inactive | Activity (Jurkat [2]): inactive

Nc1ccccc1NC(=O)c1ccc(CNC(=O)OCc2cccnc2)cc1 [ENTINOSTAT]
IC50 (THP-1 [3]): 2.3 µM

O=C(CCCCCCC(=O)Nc1ccccc1)NO
Activity (Jurkat [4]): inactive | Activity (Jurkat [5]): Active | Activity (Jurkat [6]): Active | Activity (Jurkat [7]): Active | Activity (Jurkat [8]): Active | Activity (Jurkat [9]): Active | Activity (Jurkat [10]): Active | Activity (HCT-116 [11]): Active

CCCCCCN(NC(=O)c1ccc(CNC(=O)CN2CCC(c3ccc(NC4CCC(=O)NC4=O)cc3)CC2)cc1)C(=O)OC(C)(C)C (centres undefined)
Activity (Jurkat [12]): inactive

CC(C)(C)OC(=O)CN1CCC(c2ccc(NC3CCC(=O)NC3=O)cc2)CC1 (centres undefined)
IC50 (Jurkat [13]): > 33.3 µM | IC50 (THP-1 [14]): > 33.3 µM | IC50 (HCT-116 [15]): > 33.3 µM | IC50 (A549): > 33.3 µM | Activity (Jurkat [16]): inactive | Activity (HCT-116 [17]): inactive | viability at 10 µM (HCT-116 [18]): 73.2% | Activity (HCT-116 [19]): 19.6% | Activity (HCT-116 [20]): 3.87% | Activity (HCT-116 [21]): 3.33%

CCCCCCNNC(=O)c1ccc(CNC(=O)CN2CCC(c3ccc(NC(C)=O)cc3)CC2)cc1
Activity (Jurkat [22]): Dose-Dependent Effect | Activity (HCT-116 [23]): Dose-Dependent Effect | Activity (Jurkat [24]): inactive | Activity (HCT-116 [25]): inactive | Activity (THP-1 [26]): Active

CCCCCCNNC(=O)c1ccc(CNC(C)=O)cc1
Activity (Jurkat [4]): inactive | Activity (Jurkat [27]): Active | Activity (Jurkat [28]): Active | Activity [29]: inactive | Activity (Jurkat [30]): inactive | Activity (Jurkat [31]): inactive | Activity (Jurkat [32]): inactive | Activity (HCT-116 [33]): inactive | viability at 10 µM (HCT-116 [34]): 73.2% | Activity (HCT-116 [35]): 19.6% | Activity (HCT-116 [36]): 3.87% | Activity (HCT-116 [37]): 3.33%
